Assay results reported in ChEMBL document CHEMBL1765001, “Synthesis and pharmacological evaluation of thieno[2,3-b]pyridine derivatives as novel c-Src inhibitors” (Bioorg Med Chem, 2011).
Calls of active or inactive are those of the source. The calls are words filed in the database; no cut-off is given here.

What was measured:
[1] = test system: Fibroblast; assay: Antitumor activity against Src-transformed fibroblasts xenograft model assessed as tumor growth inhibition at 50 mg/kg, ip after 7 days; format: functional, organism-based; design: dose 50 mg/kg
[2] = target: T1, Proto-oncogene tyrosine-protein kinase Src (Homo sapiens, UniProt P12931); assay: Inhibition of c-SRC in human HCT116 cells assessed as phosphorylated FAK level after 5 hrs by Western blot assay; format: cell-based; details: HCT-116
T1 sequence (P12931 2-536 limits assumed): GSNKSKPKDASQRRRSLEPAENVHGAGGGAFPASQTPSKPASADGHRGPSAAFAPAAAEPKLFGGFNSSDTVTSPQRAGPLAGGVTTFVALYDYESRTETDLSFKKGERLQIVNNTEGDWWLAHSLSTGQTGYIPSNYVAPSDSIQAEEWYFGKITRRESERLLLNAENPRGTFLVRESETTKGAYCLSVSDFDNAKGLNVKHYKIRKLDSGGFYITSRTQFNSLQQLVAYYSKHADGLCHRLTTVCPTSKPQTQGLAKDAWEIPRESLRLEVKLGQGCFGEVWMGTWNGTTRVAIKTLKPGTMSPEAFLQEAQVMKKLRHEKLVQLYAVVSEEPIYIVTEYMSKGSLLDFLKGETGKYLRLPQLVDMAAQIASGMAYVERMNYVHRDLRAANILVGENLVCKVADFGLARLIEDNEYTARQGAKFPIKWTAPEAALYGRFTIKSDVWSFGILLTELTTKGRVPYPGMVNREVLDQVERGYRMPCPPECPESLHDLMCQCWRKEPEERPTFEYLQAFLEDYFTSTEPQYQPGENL
How it was run: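 HCT116 colon carcinoma cells seeded overnight, serum-starved, treated with inhibitors 5 h at 3 and 10 µM final; lysed in 2X Laemmli buffer, gradient SDS-PAGE, PVDF transfer. Phospho-FAK by anti-pTyr861, total FAK on separate blot; ratio by film densitometry.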

[3] = target: T1, Proto-oncogene tyrosine-protein kinase Src; assay: Inhibition of c-SRC assessed as residual activity using KVEKIGEGYYGVVYK as peptide substrate after 20 mins by scintillation counting
How it was run: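 Radiometric kinase assay: Src kinase ([…] stock diluted to 200 nM in kinase buffer) with peptide substrate (370 µM stock) and inhibitor from 10% DMSO dilution, in buffer with MgCl2, EDTA, DTT; started with 40 µM ATP plus 33P-γ-ATP, 20 min at 30 °C; stopped with 0.85% orthophosphoric acid, phosphocellulose filter capture, scintillation count. IC50 from sigmoidal variable-slope fit of mean data, at least two determinations; DMSO negative control.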

[4] = target: T1, Proto-oncogene tyrosine-protein kinase Src; assay: Inhibition of c-SRC in EGF-stimulated human A431 cells assessed as phosphorylated STAT3 level by Western blot assay; format: cell-based; details: A-431
How it was run: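 A431 epidermoid carcinoma cells starved overnight, stimulated 10 min with EGF (100 ng/ml), lysed in 2X Laemmli buffer; phospho-STAT3 detected with anti-pTyr705 antibody, total STAT3 on a separate blot; pSTAT3/total STAT3 ratio by densitometry of X-ray films. DMSO with EGF set as 100% phosphorylation; 4-anilinoquinoline-3-carbonitrile positive control.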

[5] = target: T1, Proto-oncogene tyrosine-protein kinase Src

SMILES | Activity [2] [µM] | IC50 [3] [nM] | other results
COc1cc(Nc2c(C#N)cnc3cc4cc(OCCN5CCOCC5)c(OC)cc4cc23)c(Cl)cc1Cl | – | – | Activity [1]: Active
Cc1cc(C(F)(F)F)nc2sc(C(=O)N/N=C/c3cncn3C)c(N)c12 | > 10 | 330 | –
Cc1cc(NCCN(C)C)nc2sc(C(=O)N/N=C/c3cccn3C)c(N)c12 | 10 | 246 | –
CN(C)CCNc1cc(Cc2ccccc2)c2c(N)c(C(=O)N/N=C/c3cccn3C)sc2n1 | 3 | 40 | –
CCCc1cc2c(N)c(C(=O)N/N=C/c3cccn3C)sc2nc1NCCN(C)C | – | 2080 | –
Cc1cc(C)c2c(N)c(C(=O)N/N=C/c3cccn3CCN(C)C)sc2n1 | – | > 10000 | –
Cc1cc(C)c2c(N)c(C(=O)N/N=C/c3cccc4ccccc34)sc2n1 | – | 269 | Activity [4]: 10 µM
Cc1cc(NCCN(C)C)nc2sc(C(=O)N/N=C/c3cccc4ccccc34)c(N)c12 | > 10 | 230 | –
CN(C)CCNc1nc2sc(C(=O)N/N=C/c3cccn3C)c(N)c2cc1Cc1ccccc1 | – | 3870 | –
CN(C)CCNc1cc(-c2ccccc2)c2c(N)c(C(=O)N/N=C/c3cccc4ccccc34)sc2n1 | 3 | 107 | –
Cc1cc(C)c2c(N)c(C(=O)N/N=C/c3cncn3C)sc2n1 | – | 769 | Activity [4]: > 10 µM
Cn1cncc1/C=N/NC(=O)c1sc2ncccc2c1N | – | 1300 | –
CCCc1cc(NCCN(C)C)nc2sc(C(=O)N/N=C/c3cccn3C)c(N)c12 | 10 | 63 | –
CN(C)CCNc1cc(-c2ccccc2)c2c(N)c(C(=O)N/N=C/c3cccn3C)sc2n1 | 3 | 68 | –
Cc1cc(C)c2c(N)c(C(=O)N/N=C/c3cccn3C)sc2n1 | – | 840 | –
Nc1c(C(=O)N/N=C/c2cccc3ccccc23)sc2ncccc12 | – | > 10000 | –
CN(C)CCNc1cc(-c2ccccc2)c2c(N)c(C(=O)N/N=C/c3cncn3C)sc2n1 | 3 | 32 | –
Cc1cc(C(F)(F)F)nc2sc(C(=O)N/N=C/c3cccc4ccccc34)c(N)c12 | – | 1340 | –
O=C(Cc1ccc(-c2ccc(OCCN3CCOCC3)cc2)cn1)NCc1ccccc1 [TIRBANIBULIN] | – | – | IC50 [5]: 20 nM
